Measured values: ChEMBL document CHEMBL1142087 (Antimicrob Agents Chemother, 2007)
Activity calls are given as the source filed them. The rule behind the calls is not given here.

What was measured:
Mus musculus [1] = assay: Inhibition of increase in lung weight of BALB/c mouse infected with influenza A virus (A/duck/Minnesota/1525/1981 (H5N1)) at 33 mg/kg/day, po qid for 5 days administered 1 hr after infection measured on day 6 relative to carboxymethyl cellulose; format: functional
Mus musculus [2] = assay: Lowering of arterial oxygen saturation decline in BALB/c mouse infected with influenza A virus (A/duck/Minnesota/1525/1981 (H5N1)) at 300 mg/kg/day, po qid for 5 days administered 96 hrs after infection measured on day 11 relative to carboxymethyl cellulose; format: functional
Mus musculus [3] = assay: Effect on survival of BALB/c mouse infected with influenza A virus (A/duck/Minnesota/1525/1981 (H5N1)) at 300 mg/kg/day, po once daily for 5 days administered 1 hr after infection relative to carboxymethyl cellulose; format: functional, organism-based
Mus musculus [4] = assay: Inhibition of increase in lung weight of BALB/c mouse infected with influenza A virus (A/duck/Minnesota/1525/1981 (H5N1)) at 300 mg/kg/day, po qid for 5 days administered 1 hr after infection measured on day 6 relative to carboxymethyl cellulose; format: functional
Mus musculus [5] = assay: Lowering of arterial oxygen saturation decline in BALB/c mouse infected with influenza A virus (A/duck/Minnesota/1525/1981 (H5N1)) at 100 mg/kg/day, po once daily for 5 days administered 1 hr after infection measured on day 11 relative to carboxymethyl cellulose; format: functional
Mus musculus [6] = assay: Lowering of arterial oxygen saturation decline in BALB/c mouse infected with influenza A virus (A/duck/Minnesota/1525/1981 (H5N1)) at 300 mg/kg/day, po qid for 5 days administered 24 hrs after infection measured on day 11 relative to carboxymethyl cellulose; format: functional
Mus musculus [7] = assay: Lowering of Arterial oxygen saturation decline in BALB/c mouse infected with influenza A virus (A/duck/Minnesota/1525/1981 (H5N1)) at 10 mg/kg/day, po twice daily for 5 days administered 1 hr after infection measured on day 11 relative to carboxymethyl cellulose; format: functional
Method in brief: (§1)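 Arterial oxygen saturation was measured by pulse oximeter, with the ear probe placed on the thigh and read after 30 s stabilization. Values were taken on day 11, 10 mice per group. Mice dead from infection were assigned 75%. Means were compared with CMC controls by t test.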

Mus musculus [8] = assay: Lowering of arterial oxygen saturation decline in BALB/c mouse infected with influenza A virus (A/duck/Minnesota/1525/1981 (H5N1)) at 10 mg/kg/day, po once daily for 5 days administered 1 hr after infection measured on day 11 relative to carboxymethyl cellulose; format: functional
Mus musculus [9] = assay: Effect on survival of BALB/c mouse infected with influenza A virus (A/duck/Minnesota/1525/1981 (H5N1)) at 300 mg/kg/day, po qid for 5 days administered 1 hr after infection relative to carboxymethyl cellulose; format: functional, organism-based
Mus musculus [10] = assay: Effect on survival in BALB/c mouse infected with influenza A virus (A/duck/Minnesota/1525/1981 (H5N1)) at 300 mg/kg/day, po administered 48 hrs after infection relative to carboxymethyl cellulose; format: functional, organism-based
Mus musculus [11] = assay: Lowering of Arterial oxygen saturation decline in BALB/c mouse infected with influenza A virus (A/duck/Minnesota/1525/1981 (H5N1)) at 3 mg/kg/day, po twice daily for 5 days administered 1 hr after infection measured on day 11 relative to carboxymethyl cellulose; format: functional; method in brief: as §1
Mus musculus [12] = assay: Lowering of arterial oxygen saturation decline in BALB/c mouse infected with influenza A virus (A/duck/Minnesota/1525/1981 (H5N1)) at 300 mg/kg/day, po qid for 5 days administered 36 hrs after infection measured on day 11 relative to carboxymethyl cellulose; format: functional
Mus musculus [13] = assay: Effect on survival of BALB/c mouse infected with influenza A virus (A/duck/Minnesota/1525/1981 (H5N1)) at 100 mg/kg/day, po twice daily for 5 days administered 1 hr after infection relative to carboxymethyl cellulose; format: functional, organism-based
Mus musculus [14] = assay: Lowering of arterial oxygen saturation decline in BALB/c mouse infected with influenza A virus (A/duck/Minnesota/1525/1981 (H5N1)) at 300 mg/kg/day, po qid for 5 days administered 120 hrs after infection measured on day 11 relative to carboxymethyl cellulose; format: functional
Mus musculus [15] = assay: Effect on survival in BALB/c mouse infected with influenza A virus (A/duck/Minnesota/1525/1981 (H5N1)) at 600 mg/kg/day, po administered 60 hrs after infection relative to carboxymethyl cellulose; format: functional, organism-based
Mus musculus [16] = assay: Lowering of arterial oxygen saturation decline in BALB/c mouse infected with influenza A virus (A/duck/Minnesota/1525/1981 (H5N1)) at 300 mg/kg/day, po once daily for 5 days administered 1 hr after infection measured on day 11 relative to carboxymethyl cellulose; format: functional
Mus musculus [17] = assay: Effect on survival of BALB/c mouse infected with influenza A virus (A/duck/Minnesota/1525/1981 (H5N1)) at 100 mg/kg/day, po qid for 5 days administered 1 hr after infection relative to carboxymethyl cellulose; format: functional, organism-based
Mus musculus [18] = assay: Lowering of Arterial oxygen saturation decline in BALB/c mouse infected with influenza A virus (A/duck/Minnesota/1525/1981 (H5N1)) at 100 mg/kg/day, po qid for 5 days administered 1 hr after infection measured on day 11 relative to carboxymethyl cellulose; format: functional; method in brief: as §1
Mus musculus [19] = assay: Lowering of arterial oxygen saturation decline in BALB/c mouse infected with influenza A virus (A/duck/Minnesota/1525/1981 (H5N1)) at 300 mg/kg/day, po qid for 5 days administered 72 hrs after infection measured on day 11 relative to carboxymethyl cellulose; format: functional
Influenza A virus = assay: Inhibition of influenza A virus (A/duck/Minnesota/1525/1981 (H5N1)) replication in MDCK cells by virus yield reduction assay; format: functional
Mus musculus [20] = assay: Effect on survival in BALB/c mouse infected with influenza A virus (A/duck/Minnesota/1525/1981 (H5N1)) at 600 mg/kg/day, po administered 12 hrs after infection relative to carboxymethyl cellulose; format: functional, organism-based

For `NC(=O)c1nc(F)cnc1O` [FAVIPIRAVIR], the Activity (Mus musculus [1]) was 217 mg, the Activity (Mus musculus [2]) was 81.2% and the Activity (Mus musculus [3]) was “Active”. It also gave an Activity (Mus musculus [4]) of 146 mg, an Activity (Mus musculus [5]) of 80.8% and an Activity (Mus musculus [6]) of 85.3%. For the same compound, the Activity (Mus musculus [7]) was 75.5%, the Activity (Mus musculus [8]) was 77% and the Activity (Mus musculus [9]) was “Active”. The Activity (Mus musculus [10]) was “Active”, the Activity (Mus musculus [11]) was 75% and the Activity (Mus musculus [12]) was 84.6%. The Activity (Mus musculus [13]) was “Active”, the Activity (Mus musculus [14]) was 76% and the Activity (Mus musculus [15]) was “Active”. The Activity (Mus musculus [16]) was 82.7%, the Activity (Mus musculus [17]) was “Active” and the Activity (Mus musculus [18]) was 85.9%. For the same compound, the Activity (Mus musculus [19]) was 84.1%, the EC90 (Influenza A virus) was 2600 nM and the Activity (Mus musculus [20]) was “Active”.
